Measurements published in the EternaBench riboswitch data.

Test system: MS2 coat protein
Experiment: apparent Kd, MS2 coat protein; higher = weaker binding; RNA-MaP array; FMN 200 µM where present
Method in brief: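 The apparent Kd is reported as the median of filtered per-cluster binding-curve fits. To get these curves, designs transcribed by stalled E. coli RNA polymerase on Illumina sequencing-chip clusters were titrated with SNAP-549-labelled MS2 coat protein from 0.7 or 1.5 nM, doubling to 3 µM. Titrations were run without and then with constant ligand in 100 mM Tris-HCl pH 7.5, 80 mM KCl, 4 mM MgCl2, BSA, DTT, yeast tRNA and Tween-20, and green signal was normalised to red-channel RNA signal and control-cluster median Fmax.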

[1] = designed as: OFF switch for flavin mononucleotide, no ligand
[2] = ligand present: flavin mononucleotide, designed as: OFF switch for flavin mononucleotide
[3] = designed as: ON switch for flavin mononucleotide, no ligand
[4] = ligand present: flavin mononucleotide, designed as: ON switch for flavin mononucleotide

In the case of “AGCCUACAUGAGGAUCACCCAUGUCAGGAUAUCUCGCGGCGUGUCAAGUUCACACUGCAGAGAAGGGACUCGGG”, the “apparent Kd” value [1] is reported as 58.1 nM and the “apparent Kd” value [2] is reported as 66.9 nM.

“UGUGCUAUGUAGAAGGCAGAUCUGAUUCAGAUCUGAGGAUAUACAUGAGGAUCACCCAUGUUAUGCACCAGCACGAGAGUGCAU” was tested, and the “apparent Kd” value [1] was 17.7 nM and the “apparent Kd” value [2] was 91.8 nM.

In the case of “ACGACGAAAGUCGAACGAUGUAGCAGAAGGACAUGAGGAUCACCCAUGUCAGCUGUGCAAAACAUGUAGGAUAUGCUACAUCGA”, the “apparent Kd” value [1] is reported as 6.14 nM and the “apparent Kd” value [2] is reported as 11.3 nM.

“CCCUGAUUGAGAGGUAGGAGUGGUAGAAGGCGACCGGUGCCAGAUGACAUGAGGAUCACCCAUGUCGAGGAUAUACCACAGAAU” was tested, and the “apparent Kd” value [1] was 6.7 nM and the “apparent Kd” value [2] was 12.2 nM.

In the case of “GGUCCACAUGAGGAUCACCCAUGUUAGGAUAUCUCGCCCGAGUCCAUAUGGGCCGGGCAGAGAAGGAAUGUGAA”, the “apparent Kd” value [1] is reported as 21 nM and the “apparent Kd” value [2] is reported as 22.6 nM.

“UCAUGGAAGCAGGAUAUGCUUGUUUAAUUGUUUGCAGAAGGGCUAACAUGAGGAUCACCCAUGUAAGAGGUCUA” was tested, and the “apparent Kd” value [1] was 45.8 nM and the “apparent Kd” value [2] was 34.1 nM.

With “CUCCUGUGAUUAGGAUAUGUGCGCACUGUGCUAGCAGAAGGGAUCACAUGAGGAUCACCCAUGUGAGUAGCUCACUGUAAAGGG” the “apparent Kd” value [1] was 111 nM and the “apparent Kd” value [2] was 107 nM.

“UUAUUAGGACAGAAGGGUAGACAUGAGGAUCACCCAUGUAAUAUAAGGUGCAGGAUAUGUAAUAAUUGAGAUUCAUCAUUUUGC” was tested, and the “apparent Kd” value [3] was 198 nM and the “apparent Kd” value [4] was 142 nM.

For “ACAUGGUAGUAGAAGGGUAUUACUUUAGAUACAACCAUUUGUAUUGUUUAUACAGGAUAUGCUUACAUGAGGAUCACCCAUGUU”, the “apparent Kd” value [1] was 11.3 nM and the “apparent Kd” value [2] was 11.1 nM.

In the case of “UUUUUGUGAGGAUAUUAGUAGUAAAUGAAUAAAAUUAUUACUGAGAAGGCACAUGAGGAUCACCCAUGUUCCUU”, the “apparent Kd” value [1] is reported as 15.1 nM and the “apparent Kd” value [2] is reported as 71.8 nM.

“CCACCUACUGAGGAUAUUGCAUCACCCGACUGAUAAGAAGGCAGAACAUGAGGAUCACCCAUGUGGGUACUCAC” was tested, and the “apparent Kd” value [1] was 94 nM and the “apparent Kd” value [2] was 103 nM.

“GCCAUCGCAUGAGGAUAUGGCACCGUUUCGGUGCCAGAAGGCAUGUCAAAUGACAUGAGGAUCACCCAUGUAGUUAAGAUGGCC” was tested, and the “apparent Kd” value [3] was 157 nM and the “apparent Kd” value [4] was 13 nM.

With “UAUGACAUGAGGAUCACCCAUGUCAGCGAGAAAUGAGAGUCACAGGAUAUGUUUUCGGCCGGCAGACAGAAGGGUGACCCUGAG” the “apparent Kd” value [3] was 10.9 nM and the “apparent Kd” value [4] was 7.02 nM.

In the case of “GCAGCUAAUGCAGGAUAUCAGCACGUGUAGUGCUGAGAAGGGCACAUGAGGAUCACCCAUGUGAUCAAUUAAUGUUAAUGCUGC”, the “apparent Kd” value [1] is reported as 18.1 nM and the “apparent Kd” value [2] is reported as 57.5 nM.

With “UGAUUGAGAUUGUAGGAUAUUGGAAAAGCCACAUGAGGAUCACCCAUGUCAAAAAAAAAAAAAAACAAGAAGGGCGGUUUUAGUUA” the “apparent Kd” value [3] was 72.9 nM and the “apparent Kd” value [4] was 61.8 nM.

With “GCUGCGCGAGGAUAUGCGGUUUGCGCUGUGGCCCGUGGCGUACAUGAGGAUCACCCAUGUAGAAGGCGUGCGGG” the “apparent Kd” value [1] was 11.6 nM and the “apparent Kd” value [2] was 12.1 nM.

For “GAUUGACAUGAGGAUCACCCAUGUGAGGAUAUCGGCUGGACCGUGUUGGCUUCCGUUUCGAGAAGGCGCAUAGG”, the “apparent Kd” value [1] was 26.1 nM and the “apparent Kd” value [2] was 48.3 nM.

With “ACGUGUAAGCAGAAGGGUUAGCACAUGAGGAUCACCCAUGUAACAGUGGACAGGAUAUGCGCUCAUGUUGGAUAGGGCCUUCCC” the “apparent Kd” value [3] was 302 nM and the “apparent Kd” value [4] was 67.6 nM.

With “UUGAGGUCAGGAUAUGCAUGGCGGGACUUGCGUCGUGGCGUGGAGAAGGGACAUGAGGAUCACCCAUGUGGAGC” the “apparent Kd” value [1] was 55.6 nM and the “apparent Kd” value [2] was 62 nM.

For “UUUUAACAUGAGGAUCACCCAUGUGAGGAUAUCGAAAUUUAUAUUUAUAUUAAUUAAUCGAGAAGGCACAUUUU”, the “apparent Kd” value [1] was 151 nM and the “apparent Kd” value [2] was 156 nM.

“CUCCAUUCUGGAGGAUAUCAUAGUCGUUGACUAUGAGAAGGUUAGCUAUCUUACAUGAGGAUCACCCAUGUGAUCUACAUGGAG” was tested, and the “apparent Kd” value [3] was 40.5 nM and the “apparent Kd” value [4] was 10.8 nM.

“GUAGCUACAAUUAUACAUGAGGAUCACCCAUGUUACAUGGGUAAGGAUAUUGAGGUUAUUAUUGUCAAGAAGGUACUAUGCUAC” was tested, and the “apparent Kd” value [3] was 505 nM and the “apparent Kd” value [4] was 71.6 nM.

With “CACCCACAUGAGGAUCACCCAUGUGAGGAUAUGAUACUAUGUACUUCGGUACAUAGUAUCAGAAGGCACAGGUG” the “apparent Kd” value [1] was 32 nM and the “apparent Kd” value [2] was 106 nM.

“AACCAGUUGGUAGGAUAUGGUGCAGUGCCCGUACCAGAAGGACCAACAUGAGGAUCACCCAUGUUGGAAAGUCAACAUUAAUGA” was tested, and the “apparent Kd” value [1] was 6.32 nM and the “apparent Kd” value [2] was 11.8 nM.

In the case of “AACAGUAGAGGAUAUACAUGAGGAUCACCCAUGUGAUAAUUACGUGGCGUACCACGAAGUAGAAGGCUACUGGA”, the “apparent Kd” value [1] is reported as 65.6 nM and the “apparent Kd” value [2] is reported as 316 nM.

In the case of “AAUAUGAGCUGGAAUAAAACCUUGACAUGAGGAUCACCCAUGUAGGAUAUCAGCACGAUAAGUGCUGAGAAGGACAACCAGCUC”, the “apparent Kd” value [1] is reported as 14.4 nM and the “apparent Kd” value [2] is reported as 15.6 nM.

“GACUGAAUACAGAAGGUGUUUGACAUGAGGAUCACCCAUGUGUUAUUCAGAUUCAUAGAAUAUAACAAGGAUAUGUAUAUAUCA” was tested, and the “apparent Kd” value [3] was 228 nM and the “apparent Kd” value [4] was 61.6 nM.

With “CCCGCGUUUCGCGCCUACAUGAGGAUCACCCAUGUUUGUAGGCAGGAUAUCGUCCGCUCUGCGGGCGAGAAGGGCUGUUGUGGU” the “apparent Kd” value [3] was 90.8 nM and the “apparent Kd” value [4] was 84 nM.

“CGGGAAGUCGUAGGAUAUGGUGAUGUACAUGAGGAUCACCCAUGUCCGUCUUCUCUCACAAGAUGCCAGAAGGACGACCUCCGG” was tested, and the “apparent Kd” value [3] was 770 nM and the “apparent Kd” value [4] was 97.8 nM.

For “GCACAUGAGGAUCACCCAUGUCGGGAGGAUAUCUAGGCUGGGCGAUGCUAGGGCGGCCUUUGCUUAGAGAAGGCCCAUAAAAUC”, the “apparent Kd” value [3] was 69.1 nM and the “apparent Kd” value [4] was 32.4 nM.

“GUUUUCGCAUGAGGAUAUGCUCGCAUUUCAAGAGCAGAAGGUAUGUCUUUAGACAUGAGGAUCACCCAUGUAUUUAUCAUUGAA” was tested, and the “apparent Kd” value [3] was 101 nM and the “apparent Kd” value [4] was 26.2 nM.

In the case of “AAACCUUCUGAGGAUAUCUGAGGCCCUGCGCUUAGAGAAGGUAGUACAUGAGGAUCACCCAUGUCCGCGCUGGG”, the “apparent Kd” value [1] is reported as 16.3 nM and the “apparent Kd” value [2] is reported as 17.9 nM.

“UUUAUAAAGAUAGGAUAUAGUAUAAUAAUUUAAUUAGAAGGAUCACACAUGAGGAUCACCCAUGUAUGAGGAUCACCCAUGUAU” was tested, and the “apparent Kd” value [1] was 20.4 nM and the “apparent Kd” value [2] was 21.1 nM.

“AUUUUAUAAUAGAAGGUAGACUUCAUGAGGAUCACCCAUGUGUUGGUACUAAGGAUAUGUAAUAACAUGAGGAUCACCCAUGUU” was tested, and the “apparent Kd” value [3] was 16.1 nM and the “apparent Kd” value [4] was 15.2 nM.

For “GACUGCCGAGGAUAUACAUGAGGAUCACCCAUGUGCUUCAGUAUCGAAAGAUGCAUGGGUAGAAGGCGGUAGUC”, the “apparent Kd” value [1] was 391 nM and the “apparent Kd” value [2] was 284 nM.

“GCGUGGAAUACAGGAUAUGUUGUACAAUAAUCUUUGAGGCAUUGAGAUUAUACAGAAGGGUAAACAUGAGGAUCACCCAUGUAA” was tested, and the “apparent Kd” value [1] was 31 nM and the “apparent Kd” value [2] was 25.1 nM.

With “GCUAGGAAUGUCAGGAUAUGCAGAACCUUGGUUCUGCAGAAGGGACAUGAGGAUCACCCAUGUGCUAACCUAGC” the “apparent Kd” value [1] was 29.6 nM and the “apparent Kd” value [2] was 113 nM.

“UCGCUGCGAGGAUAUACAUGAGGAUCACCCAUGUACGGGUCCGGGUCUUCGUCCAUUGGUAGAAGGCGCAGUGA” was tested, and the “apparent Kd” value [1] was 23.1 nM and the “apparent Kd” value [2] was 204 nM.

For “CAUAUCGUACGAGGAUAUAUGAGUCCUACAUGAGGAUCACCCAUGUAGGUGAUCUAACGAGAUUAGUAGAAGGCGUACGAUAUG”, the “apparent Kd” value [3] was 14.1 nM and the “apparent Kd” value [4] was 7.85 nM.

“ACCAAUGGAGGAUAUACAUGAGGAUCACCCAUGUUUAUCCUACAUAGGUGAAAAAUAUGUAGAAGGCCAUUGGA” was tested, and the “apparent Kd” value [1] was 17 nM and the “apparent Kd” value [2] was 20.5 nM.

For “AGAAAACAUGAGGAUCACCCAUGUGAGGAUAUCGAUGUCCAAGUCCGGGUGCGGGACUCGAGAAGGCACUUGGG”, the “apparent Kd” value [1] was 55.9 nM and the “apparent Kd” value [2] was 55 nM.

With “UGCGGAAUCACAGGAUAUGCGGGAAGAACGAUACCGUACAUGAGGAUCACCCAUGUGGCGGCAAAGCAGAAGGGUGGUUCUCGC” the “apparent Kd” value [3] was 8.42 nM and the “apparent Kd” value [4] was 5.79 nM.

In the case of “CUGUGUUGCGGGCAGGAUAUGUAUUGGAAUACAUGAGGAUCACCCAUGUGCGGGUGUUUCACCCGACAGAAGGGCCAAUCGCGAC”, the “apparent Kd” value [3] is reported as 363 nM and the “apparent Kd” value [4] is reported as 34.9 nM.

With “AAUAACAGAGGAUAUACUAUUUUAUGUGUUUGUUAUUUUGAACAUGAGGAUCACCCAUGUAGAAGGCUGAUUGA” the “apparent Kd” value [1] was 47 nM and the “apparent Kd” value [2] was 44 nM.

For “CAGGUAGACUGAGGAUAUACAAUAAAGACCUAGUCUAUCUAGGUCUUCACAUGAGGAUCACCCAUGUAGAAGGCAGUCUGCCUG”, the “apparent Kd” value [1] was 19.1 nM and the “apparent Kd” value [2] was 38.5 nM.

In the case of “CUUUCGUGAGGAUAUGUGGCUUCGAUCGUGAGAUCGAAACUACAGAAGGCACAUGAGGAUCACCCAUGUUCCUC”, the “apparent Kd” value [1] is reported as 33.9 nM and the “apparent Kd” value [2] is reported as 540 nM.

“GCUGAAUGAACAUGAGGAUCACCCAUGUACAGGAAACUGAAUGAGGAUAUCCAUAGCAAAGCUAUGGAGAAGGCAUGGGUCAGC” was tested, and the “apparent Kd” value [3] was 338 nM and the “apparent Kd” value [4] was 94 nM.

With “UCUCACUCAGGAUAUGAUGCGCAUGACAUGAGGAUCACCCAUGUGUGCAUGCCCUUUGCUUCAGAAGGGAGUGAGA” the “apparent Kd” value [1] was 19 nM and the “apparent Kd” value [2] was 21.6 nM.
